Results published in publication PMC11260088 (Proceedings of the National Academy of Sciences of the …, 2024).
Bridge positions count the residues as written; N and C are the ends. Square brackets hold non-standard residues; d marks the D form. Peptide text beside a SMILES is read from it. * marks the point of attachment. X1 = CC[C@H](C)CCCCC(=O)*; Dab = NCC[C@H](N)C(=O)O

What was measured:
B. subtilis 168 = experiment: Membrane fluidity, DiIC12 staining; assay type: cell-based; conditions: 5 × MIC, DiIC12, 0.3 mM ZnSO4, 30 °C, 0 to 60 min
In short: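 B. subtilis 168 overnight cultures were diluted 1:200 into LB containing 1% DMSO and 2 µg/mL DiIC12. At OD600 0.3 cells were washed in dye-free medium and given 0.3 mM ZnSO4, then treated at 5× MIC, with daptomycin as positive control. Incubation was at 30 °C and 850 rpm, sampling at 0–60 min for fluorescence microscopy on agarose slides. Representative of three independent experiments.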

E. coli ATCC 25922 = experiment: MIC, broth microdilution; assay type: cell-based; conditions: LB + 0.3 mM ZnSO4, 37 °C, 18 h, median of min. triplicates
In short: (§1)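 Strains from glycerol stocks were grown overnight on blood agar at 37 °C. Single colonies went into TSB and grew to OD600 0.5, then were diluted 100-fold in LB + 0.3 mM ZnSO4 to 10^6 CFU/mL. Two-fold serial dilutions of test compound were made in triplicate in the same medium and mixed 1:1 with inoculum. Plates ran 18 h at 37 °C at 600 rpm. MIC was the median of at least triplicates, read visually.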

[1] = degradation product of bacitracin; cited from earlier work
E. faecium E155 (vanA) = experiment: MIC, broth microdilution; assay type: cell-based, Enterococcus faecium
In short: as §1

E. faecium E0013 (vanA) = experiment: MIC, broth microdilution; assay type: cell-based; conditions: LB + 0.3 mM ZnSO4
In short: as §1

E. faecium E0072 (vanA) = experiment: MIC, broth microdilution; assay type: cell-based; conditions: LB + 0.3 mM ZnSO4
In short: as §1

E. faecium E0300 (vanA) = experiment: MIC, broth microdilution; assay type: cell-based; conditions: LB + 0.3 mM ZnSO4
In short: as §1

E. faecium E0321 (vanA) = experiment: MIC, broth microdilution; assay type: cell-based; conditions: LB + 0.3 mM ZnSO4
In short: as §1

E. faecium E0333 (vanA) = experiment: MIC, broth microdilution; assay type: cell-based; conditions: LB + 0.3 mM ZnSO4
In short: as §1

E. faecium E0341 (vanA) = experiment: MIC, broth microdilution; assay type: cell-based; conditions: LB + 0.3 mM ZnSO4
In short: as §1

E. faecium E0506 (vanA) = experiment: MIC, broth microdilution; assay type: cell-based; conditions: LB + 0.3 mM ZnSO4
In short: as §1

E. faecium E0745 (vanA) = experiment: MIC, broth microdilution; assay type: cell-based; conditions: LB + 0.3 mM ZnSO4
In short: as §1

E. faecium E1130 (vanA) = experiment: MIC, broth microdilution; assay type: cell-based; conditions: LB + 0.3 mM ZnSO4
In short: as §1

E. faecium E1441 (vanA) = experiment: MIC, broth microdilution; assay type: cell-based; conditions: LB + 0.3 mM ZnSO4
In short: as §1

E. faecium E1679 (vanA) = experiment: MIC, broth microdilution; assay type: cell-based; conditions: LB + 0.3 mM ZnSO4
In short: as §1

E. faecium E1763 (vanA) = experiment: MIC, broth microdilution; assay type: cell-based; conditions: LB + 0.3 mM ZnSO4
In short: as §1

E. faecium E2297 (vanA) = experiment: MIC, broth microdilution; assay type: cell-based; conditions: LB + 0.3 mM ZnSO4
In short: as §1

E. faecium E2373 (vanA) = experiment: MIC, broth microdilution; assay type: cell-based; conditions: LB + 0.3 mM ZnSO4
In short: as §1

E. faecium E6016 (vanA) = experiment: MIC, broth microdilution; assay type: cell-based; conditions: LB + 0.3 mM ZnSO4
In short: as §1

E. faecium E7312 (vanA) = experiment: MIC, broth microdilution; assay type: cell-based; conditions: LB + 0.3 mM ZnSO4
In short: as §1

E. faecium E7319 (vanA) = experiment: MIC, broth microdilution; assay type: cell-based; conditions: LB + 0.3 mM ZnSO4
In short: as §1

E. faecium E7413 (vanA) = experiment: MIC, broth microdilution; assay type: cell-based; conditions: LB + 0.3 mM ZnSO4
In short: as §1

[2] = system: panel of E. faecium clinical isolates carrying the vanA vancomycin resistance gene; experiment: MIC50 / MIC90 over the VRE panel; assay type: cell-based
[3] = calculated over 19 vanA E. faecium clinical isolates, LB + 0.3 mM ZnSO4

Bacitracin
formation of regions of increased fluidity (RIF) (B. subtilis 168): to a much lesser degree

CC[C@H](C)CCCCC(=O)N[C@@H](CCN)C(=O)N[C@H](C(=O)N[C@@H](CCN)C(=O)N[C@H]1CCNC(=O)[C@H]([C@@H](C)O)NC(=O)[C@H](CCN)NC(=O)[C@H](CCN)NC(=O)[C@H](CC(C)C)NC(=O)[C@@H](Cc2ccccc2)NC(=O)[C@H](CCN)NC1=O)[C@@H](C)O [Polymyxin B] (X1-[Dab]T[Dab][Dab][Dab][dF]L[Dab][Dab]T; lactam 4-C (inferred); N-terminus assumed)
MIC E. coli ATCC 25922 (E. coli ATCC 25922): 2 µg/mL

Bacitracin F
nephrotoxicity [1]: nephrotoxic

CN[C@H](CC(C)C)C(=O)N[C@H]1C(=O)N[C@@H](CC(N)=O)C(=O)N[C@H]2C(=O)N[C@H]3C(=O)N[C@H](C(=O)N[C@H](C(=O)O)c4cc(O)cc(O)c4-c4cc3ccc4O)[C@H](O)c3ccc(c(Cl)c3)Oc3cc2cc(c3O[C@@H]2O[C@H](CO)[C@@H](O)[C@H](O)[C@H]2O[C@H]2C[C@](C)(N)[C@H](O)[C@H](C)O2)Oc2ccc(cc2Cl)[C@H]1O [Vancomycin]
MIC E. faecium E155 vanA (E. faecium E155 (vanA); LB + 0.3 mM ZnSO4, 37 °C, 18 h, median of min. triplicates): >64 µg/mL
MIC E. faecium E155 vanA (E. faecium E155 (vanA); Table 2, LB + 0.3 mM ZnSO4): >64 µg/mL
MIC E. faecium E0013 vanA (E. faecium E0013 (vanA)): >64 µg/mL
MIC E. faecium E0072 vanA (E. faecium E0072 (vanA)): >64 µg/mL
MIC E. faecium E0300 vanA (E. faecium E0300 (vanA)): >64 µg/mL
MIC E. faecium E0321 vanA (E. faecium E0321 (vanA)): >64 µg/mL
MIC E. faecium E0333 vanA (E. faecium E0333 (vanA)): >64 µg/mL
MIC E. faecium E0341 vanA (E. faecium E0341 (vanA)): >64 µg/mL
MIC E. faecium E0506 vanA (E. faecium E0506 (vanA)): >64 µg/mL
MIC E. faecium E0745 vanA (E. faecium E0745 (vanA)): >64 µg/mL
MIC E. faecium E1130 vanA (E. faecium E1130 (vanA)): >64 µg/mL
MIC E. faecium E1441 vanA (E. faecium E1441 (vanA)): >64 µg/mL
MIC E. faecium E1679 vanA (E. faecium E1679 (vanA)): >64 µg/mL
MIC E. faecium E1763 vanA (E. faecium E1763 (vanA)): >64 µg/mL
MIC E. faecium E2297 vanA (E. faecium E2297 (vanA)): >64 µg/mL
MIC E. faecium E2373 vanA (E. faecium E2373 (vanA)): >64 µg/mL
MIC E. faecium E6016 vanA (E. faecium E6016 (vanA)): >64 µg/mL
MIC E. faecium E7312 vanA (E. faecium E7312 (vanA)): >64 µg/mL
MIC E. faecium E7319 vanA (E. faecium E7319 (vanA)): >64 µg/mL
MIC E. faecium E7413 vanA (E. faecium E7413 (vanA)): >64 µg/mL
MIC for vancomycin, all strains of the vanA VRE selection ([2]; broader selection of VRE strains all carrying the vanA gene): ≥ 64 µg/mL
MIC50 [2, 3]: >64 µg/mL
MIC90 [2, 3]: >64 µg/mL
